What all share (type): cell-based, human
The subject of assay [1] is C4–2 cells. The experiment in a line: Wound healing. As to conditions: 12 h, 24 h and 48 h. An outline of the steps:
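A scratch was made in a C4–2 monolayer. The wounded cells were incubated for a further 12, 24 and 48 h. Images were taken at the start and at each interval to assess migration.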

Assay [2] concerns C4–2 cells. Description: DNA ladder. As to conditions: 10 μM, 48 h.
The test system of assay [3] is C4–2 cells. Description: Acridine orange/ethidium bromide. As to conditions: 48 h incubation. An outline of the steps: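 C4–2 cells were double-stained with acridine orange, which marks live and dead cells, and ethidium bromide, which marks dead cells only. Cell morphology was then examined to tell apoptosis from necrosis.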
The test system of assay [4] is PARP1 cleavage in C4–2 cells. Description: PARP1 cleavage assay. The settings on record: C4–2 cells treated with compound.
The test system of assay [5] is reactive oxygen species (ROS) in C4–2 cells. Description: ROS accumulation by DCFDA staining. As to conditions: 10 μM, 48 h. An outline of the steps: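 C4–2 cells were left untreated or exposed for 48 h to test compound at 10 μM or H2O2 at 10 μM as positive control. Intracellular ROS was stained with DCFDA and quantified.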

Entries after “also recorded” stand apart in the source; their conditions may differ.

Consider `COc1ccc2c(C3CC(c4ccncc4)=NO3)c[nH]c2c1` (stereo not drawn) [6c], for which the “inhibition of cell migration” value in the assay on C4–2 cells [1] was “potently inhibit C4–2 cell migration; also recorded: strong anti-cell motility property”. For the same molecule, the DNA ladder formation entry in the assay on C4–2 cells [2] is reported as “triggered the formation of DNA ladder”. Moreover, the “AO/EB staining: mode of cell death” value with C4–2 cells [3] is listed as “triggered apoptosis”. The “PARP1 cleavage (cleaved PARP level)” value in assay [4] is “induced apoptosis”.
For the molecule `Cc1c(C2CC(c3ccncc3)=NO2)c2ccccc2n1Cc1ccc(Cl)cc1` (stereo not drawn) [6i], the “inhibition of cell migration” value in the assay on C4–2 cells [1] was “potently inhibit C4–2 cell migration; also recorded: strong anti-cell motility property”. In the assay with C4–2 cells [2], the DNA ladder formation result is reported as “triggered the formation of DNA ladder”. In addition, the “AO/EB staining: mode of cell death” value in the assay with C4–2 cells [3] is “triggered apoptosis”. Besides, the “PARP1 cleavage (cleaved PARP level)” value in assay [4] was “induced apoptosis”.
H2O2: in assay [5], the “ROS level (DCFDA staining)” value was “high DCFDA staining”.

The values are drawn from paper PMC8653574 (Bioorganic & medicinal chemistry letters, 2018).
